One compound from ChEMBL document CHEMBL1140738, “New trisubstituted 1,2,4-triazole derivatives as potent ghrelin receptor antagonists. 3. Synthesis and pharmacological in vitro and in vivo evaluations” (J Med Chem, 2008) can be followed below.

Activity calls are given as the source filed them. The calls are words filed in the database; no cut-off is given here.

The test system of assay [1] is Rattus norvegicus. Description: Inhibition of hexarelin induced food intake per 100 gm of body weight in rat at 320 ug/kg, sc after 6 hrs. The class given is functional. The gist of the method: (§1)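 Rats dosed subcutaneously with compound (160 µg/kg alone, or graded 20, 80, 160, 320 µg/kg) with or without hexarelin 80 µg/kg sc. Cumulative food intake at 2 and 6 h expressed as g food per 100 g body weight; % variation versus hexarelin at 6 h = 100 × (compound+hexarelin − hexarelin)/hexarelin.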

Assay [2] has as its system Rattus norvegicus. Description: Effect on growth hormone secretion in infant rat at 80 ug/kg, sc at 160 ug/kg, sc in presence of hexarelin. The class given is functional. An outline of the steps: (§2)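 Infant rats given sc injection of compound at 160 µg/kg and/or hexarelin at 80 µg/kg; plasma rat GH measured (ng/mL).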
Assay [3] concerns the target T1, Cholecystokinin receptor type A (Homo sapiens) (UniProt P32238).
T1 sequence (whole entry): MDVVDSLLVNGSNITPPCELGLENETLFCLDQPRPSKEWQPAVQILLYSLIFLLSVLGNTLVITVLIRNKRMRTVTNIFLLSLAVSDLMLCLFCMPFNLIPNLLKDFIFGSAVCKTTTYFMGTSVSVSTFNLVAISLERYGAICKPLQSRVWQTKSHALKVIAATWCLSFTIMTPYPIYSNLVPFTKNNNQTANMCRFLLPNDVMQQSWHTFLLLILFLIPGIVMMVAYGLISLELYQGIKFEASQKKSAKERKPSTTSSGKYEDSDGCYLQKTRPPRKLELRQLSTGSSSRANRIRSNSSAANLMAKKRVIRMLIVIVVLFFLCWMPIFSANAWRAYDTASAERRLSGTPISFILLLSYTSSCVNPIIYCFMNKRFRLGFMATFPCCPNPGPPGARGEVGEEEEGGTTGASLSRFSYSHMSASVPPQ
Description: Binding affinity at CCK1 receptor at 10 uM.

The target of assay [4] is Motilin receptor (Homo sapiens) (UniProt O43193). The assay is described as follows: Binding affinity at motilin receptor at 10 uM.
Assay [5] addresses Substance-P receptor (Homo sapiens) (UniProt P25103). Description: Binding affinity at tachykinin 2 receptor at 10 uM.
In assay [6] the target is Vasopressin V1a receptor (Homo sapiens) (UniProt P37288). Description: Binding affinity at vasopressin 1a receptor at 10 uM.
For assay [7], the system named is Rattus norvegicus. The assay is described as follows: Inhibition of hexarelin induced food intake in rat at 20 ug/kg, sc. The class given is functional.
Assay [8] has as its system Rattus norvegicus. The assay is described as follows: Inhibition of hexarelin induced food intake in rat at 80 ug/kg, sc. The class given is functional.
Assay [9] has as its system Rattus norvegicus. The assay is described as follows: Effect on growth hormone secretion at 160 ug/kg, sc. The class given is functional. An outline of the steps: as §2
Assay [10] deals with T2, Growth hormone secretagogue receptor type 1 (Homo sapiens, UniProt Q92847). Description: Displacement of 125I]-His9-ghrelin from human GHSR1a expressed in LLCPK1 cells. The class given is cell-based, LLC-PK1. The gist of the method: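 Competition binding with membranes from LLC PK-1 cells transiently transfected with human GHS-R1a, incubated with 125I-His9-ghrelin and increasing concentrations of compound.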
For orientation: In a radioligand displacement assay an active substance lowers the binding of a labelled ligand.

For assay [11], the target named is T2, Growth hormone secretagogue receptor type 1. The assay is described as follows: Agonist activity at GHSR1a expressed in CHO cells assessed as accumulation of intracellular calcium level at 10 uM relative to ghrelin. The class given is functional, cell-based. The gist of the method:
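CHO cells transiently expressing GHS-R1a; intracellular Ca2+ accumulation read as fluorescence output. Increasing agonist concentrations were tested for dose-response; single-point activation at 10^-5 M is expressed as percent of the maximal response to ghrelin at 10^-7 M (100%).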

Assay [12] shares this target. The assay is described as follows: Antagonist activity at GHSR1a expressed in CHO cells assessed as inhibition of ghrelin induced accumulation of intracellular calcium. The class given is functional, cell-based. An outline of the steps:
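Antagonism measured in CHO cells transiently transfected with GHS-R1a: ghrelin dose-response curves of [Ca2+]i accumulation (fluorescence) run in the presence of various concentrations of test compound.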

Assay [13] relates to Rattus norvegicus. Description: Inhibition of hexarelin induced food intake per 100 gm of body weight in rat at 20 ug/kg, sc after 2 hrs. The class given is functional. An outline of the steps: as §1
Assay [14] concerns Rattus norvegicus. The assay is described as follows: Inhibition of hexarelin induced food intake per 100 gm of body weight in rat at 20 ug/kg, sc after 6 hrs. The class given is functional. The gist of the method:
as §1

Assay [15] has as its system Rattus norvegicus. Description: Inhibition of hexarelin induced food intake per 100 gm of body weight in rat at 80 ug/kg, sc after 2 hrs. The class given is functional. An outline of the steps:
as §1

Assay [16] has as its system Rattus norvegicus. The assay is described as follows: Inhibition of hexarelin induced food intake per 100 gm of body weight in rat at 80 ug/kg, sc after 6 hrs. The class given is functional. The gist of the method: as §1
The test system of assay [17] is Rattus norvegicus. Description: Inhibition of hexarelin induced food intake per 100 gm of body weight in rat at 160 ug/kg, sc after 2 hrs. The class given is functional. The gist of the method:
as §1

For assay [18], the system named is Rattus norvegicus. The assay is described as follows: Inhibition of hexarelin induced food intake per 100 gm of body weight in rat at 160 ug/kg, sc after 6 hrs. The class given is functional. The gist of the method:
as §1

The test system of assay [19] is Rattus norvegicus. Description: Inhibition of hexarelin induced food intake per 100 gm of body weight in rat at 320 ug/kg, sc after 2 hrs. The class given is functional. An outline of the steps:
as §1

T2 sequence (Q92847 whole entry): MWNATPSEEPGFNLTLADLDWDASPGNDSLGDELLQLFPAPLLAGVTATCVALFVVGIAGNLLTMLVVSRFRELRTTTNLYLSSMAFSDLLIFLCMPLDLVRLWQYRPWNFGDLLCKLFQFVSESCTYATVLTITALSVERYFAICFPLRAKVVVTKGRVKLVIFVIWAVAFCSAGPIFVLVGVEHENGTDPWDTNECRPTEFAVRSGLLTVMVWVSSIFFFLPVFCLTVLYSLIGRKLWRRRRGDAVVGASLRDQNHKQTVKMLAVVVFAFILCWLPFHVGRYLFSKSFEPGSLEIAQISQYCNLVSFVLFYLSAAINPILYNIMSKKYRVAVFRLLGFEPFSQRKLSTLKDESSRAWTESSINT
Sequence of Vasopressin V1a receptor (Homo sapiens) (P37288 whole entry, looked up): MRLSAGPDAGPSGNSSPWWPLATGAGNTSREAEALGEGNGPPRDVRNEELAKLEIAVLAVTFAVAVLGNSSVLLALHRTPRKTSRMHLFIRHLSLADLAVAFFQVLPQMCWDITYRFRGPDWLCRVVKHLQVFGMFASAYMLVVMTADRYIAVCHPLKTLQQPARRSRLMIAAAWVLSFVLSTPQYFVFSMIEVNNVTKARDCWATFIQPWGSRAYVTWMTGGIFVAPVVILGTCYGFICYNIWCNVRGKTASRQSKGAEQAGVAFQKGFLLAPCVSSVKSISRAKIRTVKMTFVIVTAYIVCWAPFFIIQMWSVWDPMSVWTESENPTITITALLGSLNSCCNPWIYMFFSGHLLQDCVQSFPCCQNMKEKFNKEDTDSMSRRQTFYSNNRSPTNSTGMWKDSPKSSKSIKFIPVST
Sequence of Substance-P receptor (Homo sapiens) (P25103 whole entry): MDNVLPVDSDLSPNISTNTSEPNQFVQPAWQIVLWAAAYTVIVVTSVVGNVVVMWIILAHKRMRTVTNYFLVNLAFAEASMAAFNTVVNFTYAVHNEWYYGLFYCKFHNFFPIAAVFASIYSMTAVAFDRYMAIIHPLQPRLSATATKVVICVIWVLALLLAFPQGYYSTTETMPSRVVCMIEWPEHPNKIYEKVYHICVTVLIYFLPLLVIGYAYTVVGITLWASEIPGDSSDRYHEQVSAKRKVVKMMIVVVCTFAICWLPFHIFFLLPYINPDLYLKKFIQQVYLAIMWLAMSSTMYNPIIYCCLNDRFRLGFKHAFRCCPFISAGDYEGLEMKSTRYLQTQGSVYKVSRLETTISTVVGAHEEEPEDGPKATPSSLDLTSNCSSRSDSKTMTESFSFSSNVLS
Sequence of Motilin receptor (Homo sapiens) (O43193 whole entry): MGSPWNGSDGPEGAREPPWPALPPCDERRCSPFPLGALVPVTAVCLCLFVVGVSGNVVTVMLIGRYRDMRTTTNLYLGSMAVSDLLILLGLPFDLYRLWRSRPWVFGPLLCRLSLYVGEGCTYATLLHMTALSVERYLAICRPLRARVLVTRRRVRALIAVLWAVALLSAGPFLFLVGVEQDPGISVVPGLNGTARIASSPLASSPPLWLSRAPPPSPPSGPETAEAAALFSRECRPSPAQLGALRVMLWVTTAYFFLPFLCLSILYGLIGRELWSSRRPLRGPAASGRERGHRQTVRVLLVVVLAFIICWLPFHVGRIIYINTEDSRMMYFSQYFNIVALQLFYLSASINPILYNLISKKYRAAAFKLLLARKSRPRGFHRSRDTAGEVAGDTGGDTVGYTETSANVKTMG

Take `COc1ccc(Cn2c(CCc3ccccc3)nnc2[C@@H](Cc2c[nH]c3ccccc23)NC(=O)c2ccccn2)c(OC)c1`: the Activity came out at 1.23 g in [1]; 138.39 ng/mL in assay [2]; 13.06 ng/mL in [9]; 0% in [11]; 0.56 g in [13]; 0.56 g in assay [14]. The Activity in assay [15] turned out to be 0.02 g; in [16], 0.02 g; in [17], 0.21 g; in [18], 0.21 g; in assay [19] it was 1.23 g. In addition, the outcome in assay [3], in [4], in assay [5] and in assay [6] was Active. The inhibition in vivo at 0.02 mg/kg in [7] was -44%. In addition, the inhibition in vivo at 0.08 mg/kg in [8] is -98%. The compound also returned an IC50 in assay [10] of 1.1 nM. Moreover, in assay [12], the Kb came out at 25 nM.

What is called inhibition in vivo is the drop in the measured response relative to a control, in per cent. What is called IC50 is the point on the concentration scale where inhibition reaches its midpoint. The low end stands for greater potency, the high end for weaker potency. Broadly, the Kb is the affinity of an antagonist, worked out from how it opposes an agonist.
